In ChEMBL document CHEMBL5724801, “EUbOPEN Chemogenomics Library - Multiplex” (2024):
Several values for one entry are separate records, joined by “and”; a condition that tells them apart may be missing. Equal entries are not always repeated.

Tested on: U2OS
Assay: Multiplex assay against U2OS
Format: toxicity, cell-based
Details: human
Outline: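 Hoechst33342, BioTracker Green Microtubule Cytoskeleton Dye, MitoTracker Red and Annexin V Alexa Fluor 680 were added to live cells at seeding, and imaging on a CQ1 microscope at 37°C and 5% CO2 followed compound addition. Gating by CellPathfinder machine learning separated cells into Hoechst high-intensity objects or normal cells, then normal cells into healthy, pyknosed or fragmented nuclei, then pyknosed cells into mitotic or apoptotic. Per cents of healthy-nucleus cells are reported for the tubulin, mitochondrial-mass and membrane-permeability phenotypes.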

[1] = 12 h, 1 µM, compound concentration 1 uM
[2] = 12 h, 10 µM, compound concentration 10 uM
[3] = 24 h, 1 µM, compound concentration 1 uM
[4] = 24 h, 10 µM, compound concentration 10 uM
[5] = 48 h, 1 µM, compound concentration 1 uM
[6] = 48 h, 10 µM, compound concentration 10 uM

SMILES: COc1cc(C(=O)N(CCCc2ccccc2)Cc2ccc(CC(=O)O)cc2)cc(OC)c1C
- Population Apoptotic (%) [1]: 95% and 70%
- Population Fragmented Nuclei (%) [1]: 29% and 23%
- Population Healthy Nuclei (%) [1]: 60% and 65%
- Population Hoechst High Intensity Objects (%) [1]: 4%
- Population Membrane Permeable-Phenotype (%) [1]: 7% and 8%
- Population Mitochondria Different-Phenotype (%) [1]: 4% and 1%
- Population Normal (%) [1]: 95%
- Population Pyknosed Nuclei (%) [1]: 10% and 11%
- Population Tubulin-Different-Phenotype (%) [1]: 4% and 1%
- Total Cell Count [1]: 228 and 93
- Population Apoptotic (%) [2]: 82% and 100%
- Population Fragmented Nuclei (%) [2]: 22% and 15%
- Population Healthy Nuclei (%) [2]: 71% and 79%
- Population Hoechst High Intensity Objects (%) [2]: 0% and 1%
- Population Membrane Permeable-Phenotype (%) [2]: 5% and 2%
- Population Mitochondria Different-Phenotype (%) [2]: 0% and 3%
- Population Mitotic Cells (%) [2]: 17% and 0%
- Population Normal (%) [2]: 99% and 98%
- Population Pyknosed Nuclei (%) [2]: 6% and 4%
- Population Tubulin-Different-Phenotype (%) [2]: 2% and 4%
- Total Cell Count [2]: 262 and 171
- Population Apoptotic (%) [3]: 84% and 73%
- Population Fragmented Nuclei (%) [3]: 29% and 22%
- Population Healthy Nuclei (%) [3]: 61% and 64%
- Population Hoechst High Intensity Objects (%) [3]: 2% and 4%
- Population Membrane Permeable-Phenotype (%) [3]: 7% and 2%
- Population Mitochondria Different-Phenotype (%) [3]: 6% and 2%
- Population Mitotic Cells (%) [3]: 15% and 26%
- Population Normal (%) [3]: 97% and 95%
- Population Pyknosed Nuclei (%) [3]: 9% and 13%
- Population Tubulin-Different-Phenotype (%) [3]: 4% and 0%
- Total Cell Count [3]: 288 and 120
- Population Apoptotic (%) [4]: 94% and 84%
- Population Fragmented Nuclei (%) [4]: 18% and 12%
- Population Healthy Nuclei (%) [4]: 76% and 80%
- Population Hoechst High Intensity Objects (%) [4]: 0% and 2%
- Population Membrane Permeable-Phenotype (%) [4]: 7%
- Population Mitochondria Different-Phenotype (%) [4]: 2% and 5%
- Population Mitotic Cells (%) [4]: 5% and 15%
- Population Normal (%) [4]: 99% and 97%
- Population Pyknosed Nuclei (%) [4]: 5% and 6%
- Population Tubulin-Different-Phenotype (%) [4]: 3% and 5%
- Total Cell Count [4]: 318 and 192
- Population Apoptotic (%) [5]: 86% and 78%
- Population Fragmented Nuclei (%) [5]: 23% and 22%
- Population Healthy Nuclei (%) [5]: 69% and 64%
- Population Hoechst High Intensity Objects (%) [5]: 3% and 6%
- Population Membrane Permeable-Phenotype (%) [5]: 5% and 7%
- Population Mitochondria Different-Phenotype (%) [5]: 2% and 5%
- Population Mitotic Cells (%) [5]: 13% and 21%
- Population Normal (%) [5]: 96% and 93%
- Population Pyknosed Nuclei (%) [5]: 7% and 12%
- Population Tubulin-Different-Phenotype (%) [5]: 4% and 6%
- Total Cell Count [5]: 408 and 159
- Population Apoptotic (%) [6]: 93% and 94%
- Population Fragmented Nuclei (%) [6]: 18% and 15%
- Population Healthy Nuclei (%) [6]: 75% and 71%
- Population Hoechst High Intensity Objects (%) [6]: 1% and 3%
- Population Membrane Permeable-Phenotype (%) [6]: 4% and 8%
- Population Mitochondria Different-Phenotype (%) [6]: 2% and 1%
- Population Mitotic Cells (%) [6]: 6% and 5%
- Population Normal (%) [6]: 98% and 96%
- Population Pyknosed Nuclei (%) [6]: 6% and 13%
- Population Tubulin-Different-Phenotype (%) [6]: 2% and 4%
- Total Cell Count [6]: 504 and 280

SMILES: COc1ccc(-n2c(C)c([N+](=O)[O-])c3ccc(O)cc32)cc1
- Population Apoptotic (%) [1]: 45.24% and 38.46%
- Population Fragmented Nuclei (%) [1]: 0.72% and 4.55%
- Population Healthy Nuclei (%) [1]: 89.23% and 88.07%
- Population Hoechst High Intensity Objects (%) [1]: 0%
- Population Membrane Permeable-Phenotype (%) [1]: 2.14% and 5.16%
- Population Mitochondria Different-Phenotype (%) [1]: 0.27% and 4.52%
- Population Mitotic Cells (%) [1]: 54.76% and 61.54%
- Population Normal (%) [1]: 100%
- Population Pyknosed Nuclei (%) [1]: 10.05% and 7.39%
- Population Tubulin-Different-Phenotype (%) [1]: 0.8% and 1.29%
- Total Cell Count [1]: 418 and 176
- Population Apoptotic (%) [2]: 24.32% and 50%
- Population Fragmented Nuclei (%) [2]: 1.07% and 1.43%
- Population Healthy Nuclei (%) [2]: 90.99% and 84.29%
- Population Hoechst High Intensity Objects (%) [2]: 0%
- Population Membrane Permeable-Phenotype (%) [2]: 1.42% and 6.78%
- Population Mitochondria Different-Phenotype (%) [2]: 0.47% and 5.08%
- Population Mitotic Cells (%) [2]: 75.68% and 50%
- Population Normal (%) [2]: 100%
- Population Pyknosed Nuclei (%) [2]: 7.94% and 14.29%
- Population Tubulin-Different-Phenotype (%) [2]: 4.01% and 0%
- Population Apoptotic (%) [3]: 52.94% and 48%
- Population Fragmented Nuclei (%) [3]: 1.65% and 2.64%
- Population Healthy Nuclei (%) [3]: 89.03% and 86.34%
- Population Hoechst High Intensity Objects (%) [3]: 0%
- Population Membrane Permeable-Phenotype (%) [3]: 0.62% and 4.08%
- Population Mitochondria Different-Phenotype (%) [3]: 0.21% and 4.08%
- Population Mitotic Cells (%) [3]: 47.06% and 52%
- Population Normal (%) [3]: 100%
- Population Pyknosed Nuclei (%) [3]: 9.32% and 11.01%
- Population Tubulin-Different-Phenotype (%) [3]: 1.03% and 1.53%
- Total Cell Count [3]: 547 and 227
- Population Apoptotic (%) [4]: 38.64% and 52.38%
- Population Fragmented Nuclei (%) [4]: 2.67% and 2.78%
- Population Healthy Nuclei (%) [4]: 90% and 85.56%
- Population Hoechst High Intensity Objects (%) [4]: 0%
- Population Membrane Permeable-Phenotype (%) [4]: 1.67% and 3.9%
- Population Mitochondria Different-Phenotype (%) [4]: 0.37% and 3.25%
- Population Mitotic Cells (%) [4]: 61.36% and 47.62%
- Population Normal (%) [4]: 100%
- Population Pyknosed Nuclei (%) [4]: 7.33% and 11.67%
- Population Tubulin-Different-Phenotype (%) [4]: 1.67% and 0%
- Population Apoptotic (%) [5]: 36.36% and 48.48%
- Population Fragmented Nuclei (%) [5]: 2.25% and 2.47%
- Population Healthy Nuclei (%) [5]: 88.75% and 88.46%
- Population Hoechst High Intensity Objects (%) [5]: 0%
- Population Membrane Permeable-Phenotype (%) [5]: 0.69% and 2.48%
- Population Mitochondria Different-Phenotype (%) [5]: 0% and 3.42%
- Population Mitotic Cells (%) [5]: 63.64% and 51.52%
- Population Normal (%) [5]: 100%
- Population Pyknosed Nuclei (%) [5]: 9% and 9.07%
- Population Tubulin-Different-Phenotype (%) [5]: 0.58% and 1.24%
- Total Cell Count [5]: 978 and 364
- Population Apoptotic (%) [6]: 56.82% and 55.26%
- Population Fragmented Nuclei (%) [6]: 3.3% and 3.1%
- Population Healthy Nuclei (%) [6]: 87.91% and 83.79%
- Population Hoechst High Intensity Objects (%) [6]: 0%
- Population Membrane Permeable-Phenotype (%) [6]: 0.91% and 4.12%
- Population Mitochondria Different-Phenotype (%) [6]: 0.11% and 3.7%
- Population Mitotic Cells (%) [6]: 43.18% and 44.74%
- Population Normal (%) [6]: 100%
- Population Pyknosed Nuclei (%) [6]: 8.79% and 13.1%
- Population Tubulin-Different-Phenotype (%) [6]: 1.7% and 2.88%

SMILES: O=C(Nc1cc(C(F)(F)F)cc(C(F)(F)F)c1)c1cc(Cl)ccc1O [IMD-0354]
- Population Apoptotic (%) [1]: 56.25% and 45.83%
- Population Fragmented Nuclei (%) [1]: 0.73% and 2.45%
- Population Healthy Nuclei (%) [1]: 91.46% and 82.82%
- Population Hoechst High Intensity Objects (%) [1]: 0.24% and 0.61%
- Population Membrane Permeable-Phenotype (%) [1]: 0.27% and 2.22%
- Population Mitochondria Different-Phenotype (%) [1]: 0% and 7.41%
- Population Mitotic Cells (%) [1]: 43.75% and 54.17%
- Population Normal (%) [1]: 99.76% and 99.39%
- Population Pyknosed Nuclei (%) [1]: 7.8% and 14.72%
- Population Tubulin-Different-Phenotype (%) [1]: 0.27% and 0.74%
- Total Cell Count [1]: 411 and 164
- Population Apoptotic (%) [2]: 45.45% and 65%
- Population Fragmented Nuclei (%) [2]: 2.48% and 9.2%
- Population Healthy Nuclei (%) [2]: 87.61% and 79.31%
- Population Hoechst High Intensity Objects (%) [2]: 0%
- Population Membrane Permeable-Phenotype (%) [2]: 0% and 0.72%
- Population Mitochondria Different-Phenotype (%) [2]: 0% and 2.9%
- Population Mitotic Cells (%) [2]: 54.55% and 35%
- Population Normal (%) [2]: 100%
- Population Pyknosed Nuclei (%) [2]: 9.91% and 11.49%
- Population Tubulin-Different-Phenotype (%) [2]: 0.26% and 0%
- Total Cell Count [2]: 444 and 174
- Population Apoptotic (%) [3]: 40.91% and 57.69%
- Population Fragmented Nuclei (%) [3]: 1.32% and 3.81%
- Population Healthy Nuclei (%) [3]: 90.38% and 83.81%
- Population Hoechst High Intensity Objects (%) [3]: 0%
- Population Membrane Permeable-Phenotype (%) [3]: 0.21% and 1.7%
- Population Mitochondria Different-Phenotype (%) [3]: 0% and 8.52%
- Population Mitotic Cells (%) [3]: 59.09% and 42.31%
- Population Normal (%) [3]: 100%
- Population Pyknosed Nuclei (%) [3]: 8.3% and 12.38%
- Population Tubulin-Different-Phenotype (%) [3]: 0.42% and 0.57%
- Total Cell Count [3]: 530 and 210
- Population Apoptotic (%) [4]: 60.24% and 73.33%
- Population Fragmented Nuclei (%) [4]: 1.8% and 8.77%
- Population Healthy Nuclei (%) [4]: 79.5% and 73.68%
- Population Hoechst High Intensity Objects (%) [4]: 0%
- Population Membrane Permeable-Phenotype (%) [4]: 2.55% and 1.59%
- Population Mitochondria Different-Phenotype (%) [4]: 0% and 0.79%
- Population Mitotic Cells (%) [4]: 39.76% and 26.67%
- Population Normal (%) [4]: 100%
- Population Pyknosed Nuclei (%) [4]: 18.69% and 17.54%
- Population Tubulin-Different-Phenotype (%) [4]: 3.4% and 0%
- Total Cell Count [4]: 444 and 171
- Population Apoptotic (%) [5]: 46.15% and 44.44%
- Population Fragmented Nuclei (%) [5]: 2.37% and 2.99%
- Population Healthy Nuclei (%) [5]: 91.15% and 83.53%
- Population Hoechst High Intensity Objects (%) [5]: 0%
- Population Membrane Permeable-Phenotype (%) [5]: 0.68% and 0.36%
- Population Mitochondria Different-Phenotype (%) [5]: 0.14% and 3.58%
- Population Mitotic Cells (%) [5]: 53.85% and 55.56%
- Population Normal (%) [5]: 100%
- Population Pyknosed Nuclei (%) [5]: 6.48% and 13.47%
- Population Tubulin-Different-Phenotype (%) [5]: 1.23% and 0.36%
- Total Cell Count [5]: 802 and 334
- Population Apoptotic (%) [6]: 62.57% and 80.82%
- Population Healthy Nuclei (%) [6]: 51.4% and 35.44%
- Population Hoechst High Intensity Objects (%) [6]: 0% and 0.63%
- Population Membrane Permeable-Phenotype (%) [6]: 13.86% and 7.14%
- Population Mitochondria Different-Phenotype (%) [6]: 1.49% and 1.79%
- Population Mitotic Cells (%) [6]: 37.43% and 19.18%
- Population Normal (%) [6]: 100% and 99.37%
- Population Pyknosed Nuclei (%) [6]: 45.55% and 46.2%
- Population Tubulin-Different-Phenotype (%) [6]: 11.39% and 8.93%
- Total Cell Count [6]: 393 and 159
